Results reported in publication PMC3839847 (Current topics in medicinal chemistry, 2012).

Columns and labels:
[1] = target: CXCL12 (Homo sapiens, UniProt P48061); experiment: 2D 1H-15N HSQC NMR titration, fragment binding to CXCL12; conditions: for CXCL12 chemical shift perturbations: 2D NMR titration, no meaningful affinity value could be fitted; for LE: ligand efficiency: free energy of binding divided by number of non-hydrogen atoms (kcal/mol/non-hydrogen atom)
[2] = tested on: CXCL12-induced chemotaxis of THP-1 monocytes; experiment: in vitro chemotaxis assay, THP-1 monocytes with CXCL12; format: cell-based; conditions: read-out: IC50 of chemotaxis to CXCL12, 10 nM CXCL12
How it was run: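 Chemotaxis in vitro used THP-1 monocytes, which express CXCR4 endogenously, exposed to CXCL12 with or without each tetrazole fragment.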

[3] = tested on: CCL2 (MCP-1), activates the CCR2 receptor; experiment: chemotaxis assay repeated with CCL2; format: cell-based; conditions: data not shown

SMILES | CXCL12 chemical shift perturbations [1] | Kd [1] | LE [1] | also measured
CC(=O)Nc1ccccc1-c1nnn[nH]1 [Compound 10, N-(2-(1H-Tetrazol-5-yl)phenyl) acetamide] | small chemical shift perturbations | – | – | –
CC(=O)Nc1cccc(-c2nnn[nH]2)c1 [Compound 12, N-(3-(1H-tetrazol-5-yl)phenyl)acetamide] | small chemical shift perturbations | – | – | –
O=C(Nc1cccc(-c2nnn[nH]2)c1)c1ccccc1 [Compound 13, N-(3-(1H-tetrazol-5-yl)phenyl)benzamide] | – | 50 ± 16 µM | 0.29 | –
CC(=O)Nc1ccc(-c2nnn[nH]2)cc1 [Compound 14, N-(4-(1H-tetrazol-5-yl)phenyl)acetamide] | small chemical shift perturbations | – | – | –
O=C(Nc1ccc(-c2nnn[nH]2)cc1)c1ccccc1 [Compound 15, N-(4-(1H-tetrazol-5-yl)phenyl)benzamide] | – | 64 ± 23 µM | 0.29 | –
O=C(Nc1ccc(-c2nn[nH]n2)cc1)Nc1cccc2ccccc12 [Compound 25] | – | – | – | IC50 [2]: 111 ± 24 µM; specificity for CXCL12- versus CCL2-induced migration [3]: specifically inhibits CXCL12-induced migration

More lines, main results first:

CXCL12 chemical shift perturbations [1] | Kd [1] | LE [1] | SMILES | also measured
– | 13 ± 7 µM | 0.33 | O=C(Nc1ccccc1-c1nnn[nH]1)c1ccccc1 [Compound 11, N-(2-(1H-Tetrazol-5-yl)phenyl)benzamide] | –
– | 327 ± 92 µM | 0.23 | O=C(Nc1ccccc1)Nc1ccccc1-c1nnn[nH]1 [Compound 16, 1-(2-(1H-Tetrazol-5-yl)phenyl)-3-phenylurea] | –
– | 126 ± 23 µM | 0.25 | O=C(Nc1ccccc1)Nc1cccc(-c2nnn[nH]2)c1 [Compound 17, 1-(3-(1H-tetrazol-5-yl)phenyl)-3-phenylurea] | –
– | 24 ± 28 µM | 0.30 | O=C(Nc1ccccc1)Nc1ccc(-c2nnn[nH]2)cc1 [Compound 18, 1-(4-(1H-Tetrazol-5-yl)phenyl)-3-phenylurea] | –
